Residue numbers refer to the chain shown, from its start.
Key:
Settings in all cases: stereoisomer not certain
[1] = target: T1, OR6C65 (Homo sapiens) (UniProt A6NJZ3)
T1 sequence (whole entry): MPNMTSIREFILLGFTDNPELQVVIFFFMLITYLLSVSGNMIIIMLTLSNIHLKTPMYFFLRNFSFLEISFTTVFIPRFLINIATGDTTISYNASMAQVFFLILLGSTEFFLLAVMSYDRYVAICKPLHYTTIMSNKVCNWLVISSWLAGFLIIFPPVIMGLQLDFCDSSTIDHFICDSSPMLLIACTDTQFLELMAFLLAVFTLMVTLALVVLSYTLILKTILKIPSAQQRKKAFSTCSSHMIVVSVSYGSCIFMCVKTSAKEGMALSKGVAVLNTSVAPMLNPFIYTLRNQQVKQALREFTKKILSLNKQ
How it was run: (§1)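 Values were gathered from published papers (main text and supplementary material), with extra details requested from the original authors when needed, and checked for typos and inconsistencies. Each receptor–molecule pair is called responsive (active) if the original authors judged the measured signal statistically different from baseline, and non-responsive (inactive) otherwise. Assay methods varied by source, often transient mammalian cell-line luciferase assays. Recorded details include cell line, G-protein, co-transfected protein and tags.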

[2] = target: T2, OR6C68 (Homo sapiens) (UniProt A6NDL8)
T2 sequence (whole entry): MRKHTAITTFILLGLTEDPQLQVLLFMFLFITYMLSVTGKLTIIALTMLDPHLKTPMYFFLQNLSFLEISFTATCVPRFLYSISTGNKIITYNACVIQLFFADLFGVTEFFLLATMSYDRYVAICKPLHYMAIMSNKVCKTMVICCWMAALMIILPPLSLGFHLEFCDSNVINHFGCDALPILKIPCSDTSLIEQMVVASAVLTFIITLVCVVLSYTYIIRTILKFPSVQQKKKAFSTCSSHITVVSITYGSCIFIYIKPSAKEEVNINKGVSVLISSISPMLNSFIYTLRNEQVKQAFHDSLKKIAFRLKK
How it was run: as §1

[3] = target: T3, OR6C70 (Homo sapiens) (UniProt A6NIJ9)
T3 sequence (whole entry): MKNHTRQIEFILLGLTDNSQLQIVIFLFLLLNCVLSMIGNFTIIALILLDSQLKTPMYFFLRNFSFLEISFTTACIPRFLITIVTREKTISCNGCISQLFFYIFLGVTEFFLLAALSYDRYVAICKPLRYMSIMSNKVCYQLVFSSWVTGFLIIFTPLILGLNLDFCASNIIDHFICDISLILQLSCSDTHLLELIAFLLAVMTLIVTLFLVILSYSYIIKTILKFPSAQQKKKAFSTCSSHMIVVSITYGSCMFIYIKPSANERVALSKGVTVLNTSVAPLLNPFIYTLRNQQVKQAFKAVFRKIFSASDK
How it was run: as §1

[4] = target: T4, OR6C74 (Homo sapiens) (UniProt A6NCV1)
T4 sequence (whole entry): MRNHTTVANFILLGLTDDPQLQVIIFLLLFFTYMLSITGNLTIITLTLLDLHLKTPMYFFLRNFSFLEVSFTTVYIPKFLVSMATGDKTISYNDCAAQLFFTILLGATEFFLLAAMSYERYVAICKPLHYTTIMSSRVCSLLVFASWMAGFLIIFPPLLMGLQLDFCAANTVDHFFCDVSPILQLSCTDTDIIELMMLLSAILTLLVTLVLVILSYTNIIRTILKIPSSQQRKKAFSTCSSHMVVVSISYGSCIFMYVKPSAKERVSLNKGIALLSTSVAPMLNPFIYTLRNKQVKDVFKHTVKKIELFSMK
How it was run: as §1

[5] = target: T5, OR6C75 (Homo sapiens) (UniProt A6NL08)
T5 sequence (whole entry): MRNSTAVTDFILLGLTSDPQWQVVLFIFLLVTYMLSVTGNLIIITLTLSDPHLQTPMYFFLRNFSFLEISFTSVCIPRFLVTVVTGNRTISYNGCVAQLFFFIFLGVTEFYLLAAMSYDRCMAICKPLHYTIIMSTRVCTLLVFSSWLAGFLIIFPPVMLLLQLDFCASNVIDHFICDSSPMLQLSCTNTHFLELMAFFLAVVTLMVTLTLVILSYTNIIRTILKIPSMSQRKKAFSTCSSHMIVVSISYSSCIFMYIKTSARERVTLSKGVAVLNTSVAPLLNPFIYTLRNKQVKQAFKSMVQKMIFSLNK
How it was run: as §1

[6] = target: T6, OR6C76 (Homo sapiens) (UniProt A6NM76)
T6 sequence (whole entry): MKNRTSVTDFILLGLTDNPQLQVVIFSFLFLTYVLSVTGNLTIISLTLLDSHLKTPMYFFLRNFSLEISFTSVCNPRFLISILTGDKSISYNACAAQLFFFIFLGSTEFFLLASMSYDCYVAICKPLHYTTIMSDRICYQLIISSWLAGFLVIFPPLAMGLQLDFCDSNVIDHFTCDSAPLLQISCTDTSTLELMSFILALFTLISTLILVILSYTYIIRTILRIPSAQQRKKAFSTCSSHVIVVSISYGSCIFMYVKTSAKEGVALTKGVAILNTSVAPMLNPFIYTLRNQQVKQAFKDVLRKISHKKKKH
How it was run: as §1

[7] = target: T7, OR6F1 (Homo sapiens) (UniProt Q8NGZ6)
T7 sequence (whole entry): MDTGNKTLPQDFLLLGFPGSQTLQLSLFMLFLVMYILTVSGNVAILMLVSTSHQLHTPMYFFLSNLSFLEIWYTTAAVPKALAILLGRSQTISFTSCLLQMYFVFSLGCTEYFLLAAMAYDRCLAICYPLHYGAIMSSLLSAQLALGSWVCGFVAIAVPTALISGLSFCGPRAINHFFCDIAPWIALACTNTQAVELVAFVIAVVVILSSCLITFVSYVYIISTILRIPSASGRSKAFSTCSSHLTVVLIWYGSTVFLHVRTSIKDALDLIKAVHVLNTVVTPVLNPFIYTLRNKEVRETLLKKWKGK
How it was run: as §1

[8] = target: T8, OR6J1 (Homo sapiens) (UniProt Q8NGC5)
T8 sequence (whole entry): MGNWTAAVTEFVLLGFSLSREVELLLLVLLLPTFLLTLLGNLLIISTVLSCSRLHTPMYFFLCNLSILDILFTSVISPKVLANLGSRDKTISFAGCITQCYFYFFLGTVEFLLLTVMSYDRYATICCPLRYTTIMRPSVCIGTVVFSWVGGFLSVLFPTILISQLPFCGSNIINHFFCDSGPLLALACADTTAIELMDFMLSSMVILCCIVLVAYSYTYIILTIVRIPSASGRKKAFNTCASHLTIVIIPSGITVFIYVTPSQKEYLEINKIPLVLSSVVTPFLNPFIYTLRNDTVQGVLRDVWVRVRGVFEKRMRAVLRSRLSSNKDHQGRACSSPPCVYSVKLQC
How it was run: as §1

[9] = target: T9, OR6K2 (Homo sapiens) (UniProt Q8NGY2)
T9 sequence (whole entry): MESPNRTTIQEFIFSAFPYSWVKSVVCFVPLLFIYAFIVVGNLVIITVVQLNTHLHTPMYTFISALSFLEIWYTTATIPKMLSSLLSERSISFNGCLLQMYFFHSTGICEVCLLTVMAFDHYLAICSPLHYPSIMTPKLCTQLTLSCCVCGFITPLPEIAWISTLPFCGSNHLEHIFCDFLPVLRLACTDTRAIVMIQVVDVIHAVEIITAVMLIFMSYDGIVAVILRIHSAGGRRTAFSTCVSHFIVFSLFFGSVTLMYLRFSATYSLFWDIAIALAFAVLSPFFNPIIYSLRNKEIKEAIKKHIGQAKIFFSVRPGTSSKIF
How it was run: as §1

[10] = target: T10, OR6K3 (Homo sapiens) (UniProt Q8NGY3)
T10 sequence (whole entry): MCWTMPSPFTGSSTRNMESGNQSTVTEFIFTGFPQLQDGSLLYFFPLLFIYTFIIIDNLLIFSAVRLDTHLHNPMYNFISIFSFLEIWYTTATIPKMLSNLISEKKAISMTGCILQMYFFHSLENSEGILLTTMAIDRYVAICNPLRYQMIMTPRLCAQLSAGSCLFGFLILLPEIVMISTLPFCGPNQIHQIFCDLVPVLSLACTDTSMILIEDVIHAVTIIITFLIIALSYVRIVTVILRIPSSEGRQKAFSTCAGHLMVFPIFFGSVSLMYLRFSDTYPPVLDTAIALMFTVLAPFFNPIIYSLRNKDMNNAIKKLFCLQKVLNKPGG
How it was run: as §1

[11] = target: T11, OR6K6 (Homo sapiens) (UniProt Q8NGW6)
T11 sequence (whole entry): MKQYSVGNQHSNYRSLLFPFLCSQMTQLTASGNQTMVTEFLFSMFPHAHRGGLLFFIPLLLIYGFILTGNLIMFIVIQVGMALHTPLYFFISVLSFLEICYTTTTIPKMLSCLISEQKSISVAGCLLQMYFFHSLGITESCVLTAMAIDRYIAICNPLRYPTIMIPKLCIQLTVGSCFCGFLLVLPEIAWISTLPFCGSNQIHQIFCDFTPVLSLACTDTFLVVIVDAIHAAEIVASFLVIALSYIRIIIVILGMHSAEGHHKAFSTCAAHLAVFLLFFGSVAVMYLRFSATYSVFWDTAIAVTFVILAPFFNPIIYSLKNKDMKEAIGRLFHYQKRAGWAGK
How it was run: as §1

[12] = target: T12, OR6M1 (Homo sapiens) (UniProt Q8NGM8)
T12 sequence (whole entry): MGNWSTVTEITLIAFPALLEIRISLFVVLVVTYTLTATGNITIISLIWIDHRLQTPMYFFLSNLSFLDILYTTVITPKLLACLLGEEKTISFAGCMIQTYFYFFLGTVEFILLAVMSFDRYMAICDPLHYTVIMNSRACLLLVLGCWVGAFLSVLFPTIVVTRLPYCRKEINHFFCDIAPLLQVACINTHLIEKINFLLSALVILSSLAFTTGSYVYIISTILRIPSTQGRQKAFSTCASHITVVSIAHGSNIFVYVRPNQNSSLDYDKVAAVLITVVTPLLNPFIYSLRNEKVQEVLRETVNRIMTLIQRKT
How it was run: as §1

[13] = target: T13, OR6N1 (Homo sapiens) (UniProt Q8NGY5)
T13 sequence (whole entry): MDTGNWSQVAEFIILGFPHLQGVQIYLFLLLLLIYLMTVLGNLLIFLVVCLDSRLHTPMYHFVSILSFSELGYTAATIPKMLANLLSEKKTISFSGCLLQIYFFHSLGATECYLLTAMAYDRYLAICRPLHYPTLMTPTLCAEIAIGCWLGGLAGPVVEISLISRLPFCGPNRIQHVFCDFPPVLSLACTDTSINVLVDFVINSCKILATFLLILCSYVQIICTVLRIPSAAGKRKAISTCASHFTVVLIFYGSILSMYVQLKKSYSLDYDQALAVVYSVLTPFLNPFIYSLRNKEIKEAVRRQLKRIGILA
How it was run: as §1

[14] = target: T14, OR6N2 (Homo sapiens) (UniProt Q8NGY6)
T14 sequence (whole entry): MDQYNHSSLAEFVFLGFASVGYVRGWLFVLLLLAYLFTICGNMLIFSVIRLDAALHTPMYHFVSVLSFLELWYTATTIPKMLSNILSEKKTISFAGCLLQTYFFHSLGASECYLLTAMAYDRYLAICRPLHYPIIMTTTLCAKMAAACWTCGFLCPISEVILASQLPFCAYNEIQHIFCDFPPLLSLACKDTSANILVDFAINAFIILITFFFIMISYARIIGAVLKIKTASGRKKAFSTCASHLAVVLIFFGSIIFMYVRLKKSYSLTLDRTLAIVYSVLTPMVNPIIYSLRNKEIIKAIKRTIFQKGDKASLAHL
How it was run: as §1

[15] = target: T15, OR6P1 (Homo sapiens) (UniProt Q8NGX9)
T15 sequence (whole entry): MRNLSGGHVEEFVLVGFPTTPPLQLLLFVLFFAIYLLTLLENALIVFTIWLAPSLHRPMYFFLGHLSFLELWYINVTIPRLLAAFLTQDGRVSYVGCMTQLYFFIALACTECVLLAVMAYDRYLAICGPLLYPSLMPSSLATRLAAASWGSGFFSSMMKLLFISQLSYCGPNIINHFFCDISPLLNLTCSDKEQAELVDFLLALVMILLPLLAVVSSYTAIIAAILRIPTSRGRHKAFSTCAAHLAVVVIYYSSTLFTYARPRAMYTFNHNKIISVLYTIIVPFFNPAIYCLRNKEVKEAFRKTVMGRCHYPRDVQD
How it was run: as §1

[16] = target: T16, OR6Q1 (Homo sapiens) (UniProt Q8NGQ2)
T16 sequence (whole entry): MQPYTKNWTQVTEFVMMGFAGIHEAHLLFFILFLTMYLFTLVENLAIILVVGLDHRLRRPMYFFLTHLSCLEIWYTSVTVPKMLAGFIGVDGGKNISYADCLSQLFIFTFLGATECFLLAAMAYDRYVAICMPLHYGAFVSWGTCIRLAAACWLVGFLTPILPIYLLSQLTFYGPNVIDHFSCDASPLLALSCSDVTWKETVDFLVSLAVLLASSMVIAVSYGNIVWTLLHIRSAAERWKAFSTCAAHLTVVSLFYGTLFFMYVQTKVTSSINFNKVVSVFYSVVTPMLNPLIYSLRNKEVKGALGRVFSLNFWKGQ
How it was run: as §1

[17] = target: T17, OR6J1 (Homo sapiens) (UniProt Q8NGC5); remark: listed apart in the source
T17 sequence (whole entry): T8 sequence (whole entry) with P250S
How it was run: as §1

[18] = tested on: T18, OR6K3
T18 sequence (whole entry): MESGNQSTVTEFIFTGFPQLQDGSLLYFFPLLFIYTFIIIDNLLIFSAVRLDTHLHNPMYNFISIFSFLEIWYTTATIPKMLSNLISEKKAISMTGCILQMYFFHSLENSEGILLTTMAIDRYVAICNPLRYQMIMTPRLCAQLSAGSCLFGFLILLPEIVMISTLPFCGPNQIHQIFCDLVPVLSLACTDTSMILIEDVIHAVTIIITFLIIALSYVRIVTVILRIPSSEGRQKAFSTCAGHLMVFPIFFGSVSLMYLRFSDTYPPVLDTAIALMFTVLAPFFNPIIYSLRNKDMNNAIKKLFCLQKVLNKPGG
How it was run: as §1

[19] = tested on: T19, OR6M1 R224C
T19 sequence (whole entry): T12 sequence (whole entry) with R224C
How it was run: as §1

[20] = tested on: T20, OR6M1 T276K
T20 sequence (whole entry): T12 sequence (whole entry) with T276K
How it was run: as §1

Measured: odorant receptor agonist call

CC1CCCCCCCCCCCCC(=O)C1 (stereo not drawn)
not listed: [17] | [18] | [19] | [20]
inactive: all other assays above

CCCCC(S)C(C)CO (stereo not drawn)
not listed: [17] | [18] | [19] | [20]
inactive: all other assays above

CC1=C(O)C(=O)OC1C (stereo not drawn)
not listed: [8] | [10]
inactive: all other assays above

Cc1cnc(C)c(C)n1
not listed: [8] | [10]
inactive: all other assays above

— the M2OR odorant receptor database
